Source: ChEMBL document CHEMBL2384936, “Synthesis and evaluation of antimicrobial activity of hydrazones derived from 3-oxido-1H-imidazole-4-carbohydrazides” (Eur J Med Chem, 2013)
Active and inactive are the calls of the source.

Key:
[1] = tested on: Candida albicans; assay: Antifungal activity against Candida albicans ATCC 10231 assessed as growth inhibition at 1 to 600 ug/mL after 18 hrs by broth microdilution method; type: functional, organism-based
[2] = tested on: Escherichia coli; assay: Antibacterial activity against Escherichia coli NCTC 8192 assessed as growth inhibition at 1 to 600 ug/mL after 18 hrs by broth microdilution method; type: functional, organism-based
[3] = tested on: Enterococcus faecalis; assay: Antibacterial activity against Enterococcus faecalis ATCC 29212 assessed as growth inhibition at 1 to 600 ug/mL after 18 hrs by broth microdilution method; type: functional, organism-based
[4] = tested on: Staphylococcus aureus; assay: Antibacterial activity against Staphylococcus aureus ATCC 29213 assessed as growth inhibition at 1 to 600 ug/mL after 18 hrs by broth microdilution method; type: functional, organism-based
How it was run: (§1)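 Frozen stocks (-80 °C, tryptic soy broth with 15% glycerol); S. aureus subcultured on blood agar and identified by catalase, coagulase and clumping factor. Inoculum at 0.5 McFarland. DMSO-dissolved compounds 1–600 µg/mL in Mueller–Hinton broth, 37 °C 18 h, OD600 read with and without compound. MIC = lowest concentration preventing growth; triplicates, per CLSI.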

[5] = tested on: Proteus mirabilis; assay: Antibacterial activity against Proteus mirabilis ATCC 29906 assessed as growth inhibition at 1 to 600 ug/mL after 18 hrs by broth microdilution method; type: functional
[6] = tested on: Staphylococcus epidermidis; assay: Antibacterial activity against Staphylococcus epidermidis ATCC 12228 assessed as growth inhibition at 1 to 600 ug/mL after 18 hrs by broth microdilution method; type: functional, organism-based
[7] = tested on: Staphylococcus aureus; assay: Antibacterial activity against Staphylococcus aureus ATCC 6538 assessed as growth inhibition at 1 to 600 ug/mL after 18 hrs by broth microdilution method; type: functional, organism-based; how it was run: as §1
[8] = tested on: Pseudomonas aeruginosa; assay: Antibacterial activity against Pseudomonas aeruginosa NCTC 6249 assessed as growth inhibition at 1 to 600 ug/mL after 18 hrs by broth microdilution method; type: functional, organism-based
[9] = tested on: Proteus vulgaris; assay: Antibacterial activity against Proteus vulgaris ATCC 49990 assessed as growth inhibition at 1 to 600 ug/mL after 18 hrs by broth microdilution method; type: functional, organism-based

Measured: Activity

Cc1c(C(=O)N/N=C/c2ccccc2O)[n+]([O-])cn1Cc1ccccc1
inactive: all assays above

Cc1c(C(=O)N/N=C/c2ccco2)[n+]([O-])cn1Cc1ccccc1
inactive: all assays above

Cc1c(C(=O)NN=C2CCCCC2)[n+]([O-])cn1Cc1ccccc1
inactive: all assays above
